Calls of active or inactive are those of the source. The calls are words filed in the database; no cut-off is given here.
What was measured:
Escherichia coli [1] = assay: Inhibition of Escherichia coli recombinant His6-tagged DXR expressed in Escherichia coli XL-1 blue using DXP as substrate at 1000 uM after 5 mins by spectrophotometric analysis
Escherichia coli [2] = assay: Inhibition of Escherichia coli recombinant His6-tagged DXR expressed in Escherichia coli XL-1 blue using DXP as substrate at 1000 uM incubated for 2 mins prior to substrate addition measured after 5 mins by spectrophotometric analysis
[3] = Inhibition of Escherichia coli recombinant His6-tagged DXR expressed in Escherichia coli XL-1 blue using DXP as substrate incubated for 2 mins prior to substrate addition measured after 5 mins by spectrophotometric analysis
Procedure, shortened: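 His-tagged E. coli DXR, assayed at pH 7.5. Inhibitor was pre-incubated with enzyme and NADPH for 2 min at 37 °C, then DXP was added to start the reaction. Activity was read as NADPH consumption at 340 nm on a UV–visible spectrophotometer, and IC50 was derived from it.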

[4] = Inhibition of Escherichia coli recombinant His6-tagged DXR expressed in Escherichia coli XL-1 blue using DXP as substrate after 5 mins by spectrophotometric analysis
Procedure, shortened: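 Recombinant His-tagged E. coli DXR. DXP-to-MEP conversion followed as NADPH consumption at 340 nm by UV–visible spectrophotometry, assay pH 7.5. Enzyme, NADPH and inhibitor were not pre-incubated; the reaction was started by adding DXP. IC50 derived from the rate data.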

[5] = Drug degradation assessed as carbon disulfide production at pH 7.5; type: physicochemical; details: buffer
Escherichia coli [6] = assay: Ratio of IC50 for Escherichia coli recombinant His6-tagged DXR without preincubation to IC50 for Escherichia coli recombinant His6-tagged DXR with preincubation

Row | SMILES | inhibition (Escherichia coli [1]) | inhibition (Escherichia coli [2]) | IC50 [3] | IC50 [4] | Drug degradation [5] | Ratio IC50 (Escherichia coli [6])
1 | CSC(=S)N(C)CCCP(=O)(O)O | inactive | inactive |  |  |  | 
2 | CSC(=S)NCCP(=O)(O)O |  |  | 2700 µM | 2800 µM |  | 
3 | CN(CCCP(=O)([O-])O)C(=S)[S-].[Na+].[Na+] | inactive | inactive |  |  | Active | 
4 | CN(O)C(=O)CCCP(=O)(O)O |  |  | 0.048 µM | 0.5 µM |  | 10
5 | CON(C)C(=O)CCCP(=O)(O)O |  |  | 3800 µM | 6900 µM |  | 
6 | O=CN(O)CCCP(=O)(O)O [FOSMIDOMYCIN] |  |  | 0.032 µM | 0.25 µM |  | 8
7 | CN(CCP(=O)([O-])O)C(=S)[S-].[Na+].[Na+] | inactive | inactive |  |  | Active | 
8 | O=P(O)(O)CCCc1cccc(O)c1O | inactive | inactive |  |  |  | 
9 | O=P(O)(O)CCc1cccc(O)c1O |  |  | 1200 µM | 2000 µM |  | 
10 | CONC(=O)CCCP(=O)(O)O |  |  | 930 µM | 11500 µM |  | 
11 | NNC(=O)CCCP(=O)(O)O |  |  | 1000 µM | 1800 µM |  | 
